Data from ChEMBL document CHEMBL1121617, “Antihypertensive ureidopiperidines” (1980).
Active and inactive are the calls of the source. The calls are words filed in the database; no cut-off is given here.

Key:
[1] = system: Rattus norvegicus; assay: The percent fall in systolic blood pressure at 1.5 / 4 h after peroral administration of 50 mg/kg in conscious DOCA/saline hypertensive rats at 24 hr; Non significant; assay type: functional, organism-based; design: dose 50 mg/kg; conditions: Artery, at 50 mg/kg
In short: (§1)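 DOCA/saline hypertensive rats, four per group, dosed orally at 50, 25 or 10 mg/kg. Mean starting systolic pressure was recorded for each group. Systolic pressure was then read 2, 6 and 24 h after dosing and reported as percentage fall from the starting value.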

[2] = system: Rattus norvegicus; assay: The percent fall in systolic blood pressure at 1.5 / 4 hr after peroral administration of 50 mg/kg in DOCA/saline hypertensive rats at 2 hr; Non significant; assay type: functional, organism-based; design: dose 50 mg/kg; conditions: Artery, at 50 mg/kg
[3] = system: Rattus norvegicus; assay: Percent fall in systolic blood pressure at 1.5 / 4 hr after peroral administration of 50 mg/kg in DOCA/saline hypertensive rats at 6 h; Non significant; assay type: functional, organism-based; design: dose 50 mg/kg; conditions: Artery, at 50 mg/kg
[4] = system: Rattus norvegicus; assay: Starting systolic blood pressure at dose of 50 mg/kg in rat; assay type: functional, Artery
In short: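 Mean systolic blood pressure before dosing for each group of four DOCA/saline hypertensive rats given 50 mg/kg orally. It indicates how far hypertension was established.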

[5] = system: Rattus norvegicus; assay: The percent fall in systolic blood pressure at 1.5 / 4 hr after peroral administration of 50 mg/kg in DOCA/saline hypertensive rats at 6 hr; assay type: functional, Artery; conditions: route oral
[6] = system: Rattus norvegicus; assay: The percent fall in systolic blood pressure at 1.5 / 4 hr after peroral administration of 50 mg/kg in DOCA/saline hypertensive rats at 24 hr; Non significant; assay type: functional, organism-based; design: dose 50 mg/kg; conditions: Artery, at 50 mg/kg
[7] = system: Rattus norvegicus; assay: The percent fall in systolic blood pressure at 1.5 / 4 h after peroral administration of 50 mg/kg in DOCA/saline hypertensive rats at 2 hr; assay type: functional, Artery; conditions: route oral
[8] = system: Rattus norvegicus; assay: The percent fall in systolic blood pressure at 1.5 / 4 hr after peroral administration of 10 mg/kg in DOCA/saline hypertensive rats at 24 hr; Non significant, p>0.05; assay type: functional, organism-based; design: dose 10 mg/kg; conditions: Artery, at 10 mg/kg; in short: as §1
[9] = system: Rattus norvegicus; assay: Starting systolic blood pressure at dose of 10 mg/kg; assay type: functional, Artery; in short: as §1
[10] = system: Rattus norvegicus; assay: Starting systolic blood pressure at dose of 25 mg/kg; assay type: functional, Artery; in short: as §1
[11] = system: Rattus norvegicus; assay: The percent fall in systolic blood pressure at 1.5 / 4 hr after peroral administration of 25 mg/kg in DOCA/saline hypertensive rats at 24 hr; Non significant, p>0.05; assay type: functional, organism-based; design: dose 25 mg/kg; conditions: Artery, at 25 mg/kg
[12] = system: Rattus norvegicus; assay: The percent fall in systolic blood pressure at 1.5 / 4 hr after peroral administration of 10 mg/kg in DOCA/saline hypertensive rats at 2 hr; assay type: functional, Artery; conditions: route oral; in short: as §1
[13] = system: Rattus norvegicus; assay: The percent fall in systolic blood pressure at 1.5 / 4 hr after peroral administration of 25 mg/kg in DOCA/saline hypertensive rats at 6 hr; assay type: functional, Artery; conditions: route oral; in short: as §1
[14] = system: Rattus norvegicus; assay: The percent fall in systolic blood pressure at 1.5 / 4 hr after peroral administration of 10 mg/kg in DOCA/saline hypertensive rats at 6 h; Non significant, p>0.05; assay type: functional, organism-based; design: dose 10 mg/kg; conditions: Artery, at 10 mg/kg; in short: as §1
[15] = system: Rattus norvegicus; assay: The percent fall in systolic blood pressure at 1.5 / 4 hr after peroral administration of 25 mg/kg in DOCA/saline hypertensive rats at 2 hr; assay type: functional, Artery; conditions: route oral; in short: as §1
[16] = system: Rattus norvegicus; assay: The percent fall in systolic blood pressure after peroral administration of 50 mg/kg in DOCA/saline hypertensive rats at 24 hr; conditions: route oral
[17] = system: Rattus norvegicus; assay: The percent fall in systolic blood pressure at 1.5 / 4 hr after peroral administration of 10 mg/kg in DOCA/saline hypertensive rats at 24 hr; Non significant; assay type: functional, organism-based; design: dose 10 mg/kg; conditions: Artery, at 10 mg/kg
[18] = system: Rattus norvegicus; assay: The percent fall in systolic blood pressure at 1.5 / 4 hr after peroral administration of 40 mg/kg in conscious renal hypertensive rats (RHR).; assay type: functional, Artery; conditions: route oral
In short: (§2)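 Conscious renal hypertensive rats, four per group, dosed orally. Starting systolic pressures were 160–200 mmHg. Percentage fall in systolic pressure was taken at 1.5 and/or 4 h after dosing. Falls under 10% were scored as ±.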

[19] = system: Rattus norvegicus; assay: The percent fall in systolic blood pressure at 1.5 / 4 hr after peroral administration of 10 mg/kg in DOCA/saline hypertensive rats at 6 hr; assay type: functional, Artery; conditions: route oral; in short: as §1
[20] = system: Rattus norvegicus; assay: The percent fall in systolic blood pressure at 1.5 / 4 hr after peroral administration of 50 mg/kg in DOCA/saline hypertensive rats at 24 hr; assay type: functional, Artery; conditions: route oral; in short: as §1
[21] = system: Rattus norvegicus; assay: The percent fall in systolic blood pressure at 1.5 / 4 hr after peroral administration of 25 mg/kg in DOCA/saline hypertensive rats at 24 hr; assay type: functional, Artery; conditions: route oral; in short: as §1
[22] = system: Rattus norvegicus; assay: The percent fall in systolic blood pressure at 1.5 / 4 hr after peroral administration of 75 mg/kg in conscious renal hypertensive rats (RHR).; assay type: functional, Artery; conditions: route oral; in short: as §2
[23] = system: Rattus norvegicus; assay: The percent fall in systolic blood pressure at 1.5 / 4 hr after peroral administration of 50 mg/kg in conscious renal hypertensive rats (RHR).; assay type: functional, Artery; conditions: route oral
In short: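 Conscious renal hypertensive rats, four per group, with starting systolic pressures of 160-200 mmHg, were given a single oral dose. The value is the percentage fall in systolic pressure at 1.5 h, 4 h, or both after dosing. Falls below 10% are reported as ±.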

[24] = system: Rattus norvegicus; assay: The percent fall in systolic blood pressure at 1.5 / 4 hr after peroral administration of 10 mg/kg in DOCA/saline hypertensive rats at 24 hr; assay type: functional, Artery; conditions: route oral

| Structure (SMILES) | SP [4] | Fall [5] | Fall [6] | Fall [7] | SP [9] | SP [10] | Fall [12] | Fall [13] | Fall [15] | other results |
| --- | --- | --- | --- | --- | --- | --- | --- | --- | --- | --- |
| O=C(Nc1cccc(C(F)(F)F)c1)NC1CCN(CCc2c[nH]c3ccccc23)CC1 | 208 mmHg |  |  |  |  |  |  |  |  | Fall [1]: Not significant; Fall [2]: Not significant; Fall [3]: Not significant |
| O=C(Nc1ccccc1C(F)(F)F)NC1CCN(CCCC(=O)c2ccccc2)CC1 | 208 mmHg | 20% | Not significant | 20% |  |  |  |  |  |  |
| O=C(NC(=O)c1ccccc1)NC1CCN(CCCC(=O)c2ccccc2)CC1 | 169 mmHg |  | Not significant | 21% | 173 mmHg | 178 mmHg | 22% | 26% | 28% | Fall [8]: Not significant; Fall [3]: Not significant; Fall [11]: Not significant; Fall [14]: Not significant |
| O=C(Nc1ccc(Cl)c(Cl)c1)NC1CCN(CCCC(=O)c2ccccc2)CC1 | 169 mmHg | 35% |  | 35% |  |  |  |  |  | Fall [16]: 18% |
| COc1ccccc1OCC(O)CN1CCC(NC(=O)Nc2ccccc2)CC1 (configuration not stated) | 212 mmHg |  |  | 27% |  |  |  |  |  | Fall [3]: Not significant; Fall [16]: -27% |
| CCCCNC(=O)NC1CCN(CCc2c[nH]c3ccccc23)CC1 | 172 mmHg | 29% | Not significant |  |  |  |  |  |  | Fall [2]: Not significant |
| O=C(NC(=O)c1ccccc1)NC1CCN(CCCC(=O)c2ccc(F)cc2)CC1 | 184 mmHg | 31% | Not significant | 43% |  |  |  |  |  |  |
| Cn1cc(CCN2CCC(NC(=O)NC(=O)c3ccccc3)CC2)c2ccccc21 | 172 mmHg | 28% | Not significant | 26% |  |  |  |  |  |  |
| O=C(NC1CCN(CCc2c[nH]c3ccccc23)CC1)c1ccccc1 [INDORAMIN] | 198 mmHg | 45% |  | 41% | 197 mmHg | 178 mmHg | 33% | 29% | 25% | Fall [17]: inactive; Fall [11]: inactive; Activity [18]: 38; Fall [19]: 31%; Fall [20]: 38% |
| O=C(NC(=O)c1ccccc1)NC1CCN(CCc2c[nH]c3ccccc23)CC1 | 179 mmHg | 49% |  | 49% | 178 mmHg | 171 mmHg | 36% | 48% | 51% | Fall [8]: Not significant; Fall [21]: 21%; Fall [14]: Not significant; Activity [18]: 48; Fall [20]: 38% |
| O=C(NC(=O)c1cccs1)NC1CCN(CCc2c[nH]c3ccccc23)CC1 | 193 mmHg | 38% |  | 47% | 169 mmHg | 171 mmHg | 50% | 46% | 43% | Fall [8]: Not significant; Fall [11]: Not significant; Fall [19]: 46%; Fall [20]: 38% |
| Cc1cccc(C)c1NC(=O)NC1CCN(CCc2c[nH]c3ccccc23)CC1 |  |  |  |  |  |  |  |  |  | Activity [22]: <10 |
| O=C(CCCN1CCC(NC(=S)Nc2ccccc2)CC1)c1ccccc1 |  |  |  |  |  |  |  |  |  | Activity [23]: 20 |
| CN(C(=O)Nc1ccccc1)C1CCN(CCc2c[nH]c3ccccc23)CC1 | 174 mmHg |  |  |  | 168 mmHg | 180 mmHg |  | 38% | 44% | Fall ([5]; 50 mg/kg): 52%; Fall [21]: 20%; Fall ([7]; 50 mg/kg): 54%; Fall [20]: 26% |
| O=C(Nc1ccccc1)NC1CCN(CCCC(=O)c2ccccc2)CC1 | 205 mmHg | 24% | Not significant | 31% |  |  |  |  |  | Activity [18]: 39 |
| O=C(CCCN1CCC(NC(=S)NC(=O)c2ccccc2)CC1)c1ccccc1 | 186 mmHg | 32% | Not significant | 36% |  |  |  |  |  |  |
| O=C(NC(=O)c1cccs1)NC1CCN(CCCC(=O)c2ccc(F)cc2)CC1 | 179 mmHg | 45% |  | 49% | 171 mmHg | 174 mmHg | 48% | 28% | 35% | Fall [24]: 16%; Fall [11]: Not significant; Fall [19]: 36%; Fall [20]: 21% |
| O=C(NC(=O)C1CCCCC1)NC1CCN(CCc2c[nH]c3ccccc23)CC1 | 173 mmHg | 52% | Not significant | 48% | 170 mmHg | 181 mmHg | 30% | 54% | 54% | Fall [8]: Non significant, p>0.05; Fall [11]: Not significant; Fall [19]: 27% |
